# From PubChem BioAssay
# In the library only some 2.3% were active in any assay of this set; here they are far more common.
# T cruzi inh: blocks replication of Trypanosoma cruzi; T. cruzi beta-gal in NIH3T3, luminescence, 90 h; inhibition, % (concentration not given with the values); 300,000 tested, 1.4% active; AID 1885;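 active = mean inhibition across valid replicates above about 55%, limit read from the data; inconclusive = mean below that limit but half or more replicates reach it; inactive = mean below it, under half of replicates reach it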;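 also: signal also drops with host cell toxicity which is not excluded here; higher percent means less beta-gal luminescence so fewer parasites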
#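 Assay system: NIH/3T3 fibroblasts plus reporter T. cruzi. Amount: NIH/3T3 cells, 5,000 per well. Buffer or medium: DMEM, 2% fetal bovine serum. Doses: compound pinned at 50 nL/well, DMSO. Schedule: ≥90 h infection period, 3 h prior cell attachment. Signal: luminescent β-galactosidase signal after 60 min lysis. Read-out: parasite load inhibition, %.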
# KLF5 inhibitor: kruppel-like factor 5 inhibition; inhibition, % at 5 µM; 290,000 tested, 0.23% active; DLD-1 KLF5 promoter-luciferase reporter, luminescence;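 active = inhibition above a per-plate limit of that plate's mean compound inhibition plus 3 SD, cut at about 60% in these data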;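 also: higher means less KLF5 promoter-driven luciferase light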
# HIF act: HIF pathway transcriptional activation | 300,000 tested, 0.32% active | activation, % at 7.5 µM (by protocol) | U2OS HRE-luciferase reporter, luminescence; normalized: DMSO 0%, desferrioxamine 100%;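 active = mean activation of at least 10% of the iron chelator positive control signal, with at least half of replicates also reaching 10%; inconclusive = mean and replicate majority disagree about reaching 10%; inactive = mean and most replicates under 10%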
# Beta cell apopt: blocks beta cell apoptosis; protection from apoptosis, % (test concentration not listed); AID 435005; INS-1E cytokine-induced death, ATP luminescence, 48 h; percent of positive-control rescue, neutral wells zero; 300,000 tested, 0.8% active;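 active = Every replicate reaches about 75%, or at least half do and their mean reaches it too, limit read from the data; inconclusive = At least half of replicates reach the limit but their mean does not; inactive = Under half of replicates reach the limit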;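 also: higher means more ATP so stronger rescue from cytokine killing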
# A1 inh: inhibitors of the anti-apoptotic protein A1, read as caspase activation | MEF A1-2A-BIM cells, Caspase-Glo 3/7 luminescence, 3 h; percent of clofoctol response, vehicle zero | caspase activation, % (concentration not given with the values) | 330,000 tested, 0.066% active | AID 2462;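 active = over half of replicate activation scores above 10%, or exactly half above 10 with the replicate mean above 10; inconclusive = replicate mean below 10 yet half the replicates above 10; inactive = over half of replicates below 10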
# Numbers stand for hits; n = inactive; u = inconclusive; x = not tested or not shown.
SMILES,T cruzi inh,KLF5 inhibitor,HIF act,Beta cell apopt,A1 inh
Cc1ccc2sc(N(CCN(C)C)C(=O)c3ccc4ccccc4c3)nc2c1C,n,n,n,n,n
CCOC(=O)CNC(=S)N(Cc1ccco1)Cc1ccccc1Cl,n,n,n,n,n
CC(=O)NC(Cc1ccc(F)cc1)C(=O)NC1CCN(C(=O)Nc2ccccc2C)CC1 (centres undefined),n,n,n,x,n
O=C(CN1C(=O)COc2ccccc21)N(Cc1ccccc1)Cc1ccccn1,n,n,n,n,n
COc1cc(C(C)=O)ccc1O,n,x,n,n,n
Cc1cc(C(=O)Nc2ccc(F)cc2)c2ccccc2n1,n,n,n,n,n
FC(F)(F)c1nc2ccccc2n2c(-c3ccc(Cl)cc3Cl)nnc12,n,n,n,n,n
CN1CCC(OC(=O)c2ccc(Br)cc2)CC1,62,n,n,n,n
Cc1ccc(CN2CC(C(=O)N3CCN(c4ccccc4O)CC3)CC2=O)cc1 (centres undefined),n,x,n,n,n
Cc1c(C(=O)OC(C)CCN(C)C)oc2ccccc12 (centres undefined),57.3,n,n,n,n
CC(=O)NCC1CCCN(Cc2cn(-c3ccccc3)nc2-c2ccc3c(c2)OCO3)C1 (centres undefined),n,n,n,n,n
Cc1cccc(CSc2cccc3cccnc23)c1,70.1,n,n,n,n
NC(=O)c1ccccc1NC(=O)c1cc(S(=O)(=O)N2CCCCC2)ccc1N1CCOCC1,x,x,x,n,n
Cc1ccc(NC(=O)C2CC2C)cc1S(=O)(=O)N1CCOCC1 (centres undefined),60,x,n,n,n
CCC(=NNC(=O)c1ccc2c(c1)nc(C)n2CC)c1cc(F)ccc1O,x,x,x,90,n
Cc1cc(CN2CCCC(CNC(=O)c3ccc(F)cc3)C2)cc(C)c1O (centres undefined),n,n,n,n,n
COc1cc(Cl)c(C)cc1NC(=O)CN1C(=O)C2CC=CCC2C1=O (centres undefined),x,x,x,n,n
CN(CCCNC(=O)c1cc2c(Cl)nc3ccccc3c2s1)Cc1ccccc1,68.9,n,n,n,n
CC1CN(CCOCCOc2ccccc2-c2ccccc2)CC(C)O1 (centres undefined),n,n,n,x,n
O=C(COC(=O)c1ccc(Cl)nc1)NC1CCCc2ccccc21 (centres undefined),x,x,x,n,n
O=C1[C@H]2[C@@H](c3ccc(Cl)cc3)N3C(=O)N(c4cccc(F)c4)C(=O)[C@@]3(Cc3ccc(Cl)cc3)[C@H]2C(=O)N1C1CCCCC1,61,n,n,n,n
CN(C)CCNc1c2c(c(C#N)c3nc4ccccc4n13)CCCC2,61.8,n,n,n,n
c1ccc(COc2cccc(CNCc3cccnc3)c2)cc1,62,n,n,x,n
COc1ccc(CCn2c(-c3cc([N+](=O)[O-])cc([N+](=O)[O-])c3)nc3nc4ccccc4nc32)cc1OC,62,n,n,n,n
S=C(Nc1ccccc1Cl)N(Cc1cccnc1)Cc1ccco1,n,n,n,n,n
SMILES,T cruzi inh,KLF5 inhibitor,HIF act,Beta cell apopt,A1 inh
O=C(CCN1CCN(c2ccccc2)CC1)c1ccc(Br)cc1,62,n,n,n,n
CC(C)(C)c1ccc(C(=O)CC(Sc2ccc(Cl)cc2)C(=O)O)cc1 (centres undefined),60,n,n,n,n
O=C(NCC(c1cccnc1)N1CCN(c2ccccc2)CC1)c1ccco1 (centres undefined),65,n,n,x,n
CC(C)(C)n1nnnc1C(c1cccc(C#N)c1)N1CCC(Cc2ccccc2)CC1 (centres undefined),81,n,n,n,n
CCN(C(=O)c1ccc(S(=O)(=O)N2CCC(C)CC2)cc1)C1CCS(=O)(=O)C1 (centres undefined),n,x,n,n,n
COc1ccc(-c2nc3c(c(=O)[nH]c(=O)n3Cc3ccccc3)n2Cc2ccccc2)cc1,61,n,n,n,n
CCOC(=O)Cc1nn(C)c(=O)c2ccccc12,n,n,n,n,n
CCOc1ccc(CNC2CCCCCCC2)cc1OC,n,n,n,n,12
CNC(=O)COC(=O)C1CCN(S(=O)(=O)c2ccc3c(c2)OCCO3)CC1,x,x,x,n,n
